# Measurements pooled from the literature.
# Lines come from different studies, so protocols differ.
# Target: Serine/threonine-protein kinase 10 (STK10, Homo sapiens, UniProt O94804)
SMILES,effect on,mode,technique,concentration,quantity,result
Cn1cncc1[C@@](O)(COc1ccc(C#N)cc1-c1ccc(OC(F)(F)F)cc1)c1ccc(C#N)cc1,cell-free assay,,competition with immobilised ligand,1 µM,remaining binding,100%
COc1ncccc1-c1cnn2ccc(N3CCN(C(=O)OC(C)C)CC3)nc12,binding,,competition with immobilised ligand,1 µM,remaining binding,63%
COc1cc(Nc2ncc(F)c(Nc3ccc4c(n3)NC(=O)C(C)(C)O4)n2)cc(OC)c1OC,binding,,,10 µM,inhibition,100%
O=c1[nH]c2ccccc2n1C1CCN(Cc2ccc(-c3[nH]c4cc5ncnc5cc4nc3-c3ccccc3)cc2)CC1,cell-free assay,,,0.5 µM,remaining signal,92.6%
Nc1ncc(-c2nc(N3CCOCC3)nc(N3CCOCC3)n2)c(C(F)F)n1,binding,,competition with immobilised ligand,10 µM,remaining binding,64%
Cc1nn(C)cc1-c1nc2c(N3CCN(Cc4ccc(Cl)cc4)CC3)c(Cl)cnc2[nH]1,binding,,competition with immobilised ligand,1 µM,remaining binding,100%
N#CC1(c2ccccn2)CCN(Cc2cc(C(=O)O)c(=O)n3ccccc23)CC1,cell-free assay,,competition with immobilised ligand,1 µM,remaining binding,100%
CC(C)(C)c1cc(C=C(C#N)C#N)cc(Br)c1O,enzyme activity,inhibitor,,0.5 µM,remaining activity,95.4%
